The source made the active and inactive calls. No cut-off for these calls is given here.
Tests used:
[1] = tested on: SK-MEL-1; assay: Cytotoxicity against human SK-MEL-1 cells assessed as reduction in cell viability after 72 hrs by MTT assay; type: functional, cell-based; conditions: SK-MEL-1, 72 h
Method in brief: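 1×10^4 exponentially growing cells were seeded with a range of compound concentrations for 72 h. MTT (0.5 mg/mL) was added for 4 h at 37 °C, and formazan was dissolved in 10% SDS/0.05 M HCl overnight at room temperature in the dark. A570 was read. IC50 was found by nonlinear regression for each experiment, with at least three independent experiments in triplicate.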

[2] = tested on: SK-MEL-1; assay: Cell cycle arrest in human SK-MEL-1 cells assessed as accumulation at G1 phase at 3 uM after 24 hrs by propidium iodide staining-based flow cytometry (reference value: 61.5+/-1.7%); type: functional
[3] = tested on: SK-MEL-1; assay: Induction of apoptosis in human SK-MEL-1 cells assessed as condensation of cell nuclei and chromatins at 30 uM after 24 hrs by bisbenzimide trihydrochloride staining-based fluorescent microscopic analysis; type: functional
Method in brief: (§1)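 Cells were treated with 30 µM for 24 h, then stained with bisbenzimide trihydrochloride. Nuclear chromatin condensation and fragmentation were viewed by fluorescence microscopy.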

[4] = tested on: SK-MEL-1; assay: Cell cycle arrest in human SK-MEL-1 cells assessed as accumulation at S phase at 3 uM after 24 hrs by propidium iodide staining-based flow cytometry (reference value: 17.7+/-0.4%); type: functional
[5] = tested on: SK-MEL-1; assay: Induction of apoptosis in human SK-MEL-1 cells assessed as increase in caspase-9 activity by measuring LEHD-pNA substrate cleavage at 3 uM after 24 hrs by Bradford dye binding assay; type: functional, cell-based
Method in brief: (§2)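 After treatment, cells were lysed in 50 mM HEPES pH 7.4, 1 mM DTT, 0.1 mM EDTA, 0.1% CHAPS. Protein was quantified by Bradford and equal amounts were used. DEVD-pNA (caspase-3/7), IETD-pNA (caspase-8) or LEHD-pNA (caspase-9) cleavage was read as net A405 increase at 37 °C. Results are fold increase over control, means ± SE of three experiments in triplicate.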

[6] = tested on: SK-MEL-1; assay: Cell cycle arrest in human SK-MEL-1 cells assessed as accumulation at sub-G1 phase at 30 uM after 24 hrs by propidium iodide staining-based flow cytometry (reference value: 4.5+/-1.6%); type: functional
[7] = tested on: SK-MEL-1; assay: Cell cycle arrest in human SK-MEL-1 cells assessed as accumulation at G2/M phase at 3 uM after 24 hrs by propidium iodide staining-based flow cytometry (reference value: 16.1+/-0.2%); type: functional
[8] = tested on: SK-MEL-1; assay: Induction of apoptosis in human SK-MEL-1 cells assessed as increase in caspase-8 activity by measuring IETD-pNA substrate cleavage at 3 uM after 24 hrs by Bradford dye binding assay; type: functional, cell-based; method in brief: as §2
[9] = tested on: SK-MEL-1; assay: Cell cycle arrest in human SK-MEL-1 cells assessed as accumulation at G1 phase at 10 uM after 24 hrs by propidium iodide staining-based flow cytometry (reference value: 61.5+/-1.7%); type: functional
[10] = tested on: SK-MEL-1; assay: Cell cycle arrest in human SK-MEL-1 cells assessed as accumulation at G1 phase at 30 uM after 24 hrs by propidium iodide staining-based flow cytometry (reference value: 61.5+/-1.7%); type: functional
[11] = tested on: SK-MEL-1; assay: Cell cycle arrest in human SK-MEL-1 cells assessed as accumulation at G2/M phase at 10 uM after 24 hrs by propidium iodide staining-based flow cytometry (reference value: 16.1+/-0.2%); type: functional
[12] = tested on: SK-MEL-1; assay: Cell cycle arrest in human SK-MEL-1 cells assessed as accumulation at S phase at 10 uM after 24 hrs by propidium iodide staining-based flow cytometry (reference value: 17.7+/-0.4%); type: functional
[13] = tested on: SK-MEL-1; assay: Cell cycle arrest in human SK-MEL-1 cells assessed as accumulation at S phase at 30 uM after 24 hrs by propidium iodide staining-based flow cytometry (reference value: 17.7+/-0.4%); type: functional
[14] = tested on: SK-MEL-1; assay: Cytotoxicity against human SK-MEL-1 cells assessed as formation of unhealthy cells after 24 hrs by inverted phase contrast microscopic analysis; type: functional, cell-based
Method in brief: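 Cells were grown in RPMI 1640 with 10% heat-inactivated FBS, 2 mM L-glutamine and penicillin/streptomycin (37 °C, 5% CO2). They were incubated with vehicle or increasing concentrations for 24 h, then imaged under an inverted phase-contrast microscope.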

[15] = organism: Bos taurus; assay: Inhibition of bovine tubulin polymerization measured at every 30 secs intervals for 50 mins in presence of GTP
Method in brief: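 Purified bovine tubulin without MAPs was incubated in 80 mM PIPES pH 7.0 with 1 mM GTP, 1 mM EGTA, 1 mM MgCl2 and 10% glycerol at 37 °C, across several compound concentrations. A340 was recorded every 30 s for 50 min. Taxol (10 µM) and colchicine (5 µM) served as promotion and inhibition controls.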

[16] = tested on: SK-MEL-1; assay: Induction of apoptosis in human SK-MEL-1 cells assessed as increase in caspase-9 activity by measuring LEHD-pNA substrate cleavage up to 30 uM after 24 hrs by Bradford dye binding assay; type: functional, cell-based; method in brief: as §2
[17] = tested on: SK-MEL-1; assay: Induction of apoptosis in human SK-MEL-1 cells assessed as increase in caspase-8 activity by measuring IETD-pNA substrate cleavage up to 30 uM after 24 hrs by Bradford dye binding assay; type: functional, cell-based; method in brief: as §2
[18] = tested on: SK-MEL-1; assay: Induction of apoptosis in human SK-MEL-1 cells assessed as increase in caspase-3/7 activity by measuring DEVD-pNA substrate cleavage up to 30 uM after 24 hrs by Bradford dye binding assay; type: functional, cell-based; method in brief: as §2
[19] = tested on: SK-MEL-1; assay: Cell cycle arrest in human SK-MEL-1 cells assessed as accumulation at G2/M phase at 30 uM after 24 hrs by propidium iodide staining-based flow cytometry (reference value: 16.1+/-0.2%); type: functional
[20] = tested on: SK-MEL-1; assay: Cell cycle arrest in human SK-MEL-1 cells assessed as accumulation at sub-G1 phase at 10 uM after 24 hrs by propidium iodide staining-based flow cytometry (reference value: 4.5+/-1.6%); type: functional
[21] = tested on: SK-MEL-1; assay: Cell cycle arrest in human SK-MEL-1 cells assessed as accumulation at sub-G1 phase at 3 uM after 24 hrs by propidium iodide staining-based flow cytometry (reference value: 4.5+/-1.6%); type: functional
[22] = tested on: SK-MEL-1; assay: Induction of apoptosis in human SK-MEL-1 cells assessed as increase in caspase-3/7 activity by measuring DEVD-pNA substrate cleavage at 3 uM after 24 hrs by Bradford dye binding assay; type: functional, cell-based; method in brief: as §2
[23] = tested on: SK-MEL-1; assay: Induction of apoptosis in human SK-MEL-1 cells assessed as cleavage of main executioner caspase up to 30 uM after 24 hrs by Western blot method; type: functional, cell-based
Method in brief: (§3)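 Cells were treated with increasing concentrations for 24 h and washed in PBS. Whole-cell lysates were used for pro-caspase-3. For cytochrome c, a cytosolic fraction was prepared: cells swelled in hypotonic HEPES buffer with 250 mM sucrose, were lysed through a 22-gauge needle, and spun at 1000×g then 105000×g (45 min, 4 °C). Both were probed by immunoblotting.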

[24] = tested on: SK-MEL-1; assay: Induction of apoptosis in human SK-MEL-1 cells assessed as chromatin fragmentation at 30 uM after 24 hrs by bisbenzimide trihydrochloride staining-based fluorescent microscopic analysis; type: functional, cell-based; method in brief: as §1
[25] = tested on: SK-MEL-1; assay: Induction of apoptosis in human SK-MEL-1 cells assessed as increase in […] cytochrome c level by Western blot analysis; type: functional, cell-based; method in brief: as §3

`COc1ccc2c(=O)c(O)c(-c3ccc(O)cc3)oc2c1` was tested. Which IC50 [1] did it give?
The IC50 was greater than 100 µM.

Which IC50 [1] does the source give for `COc1cc(-c2oc3ccccc3c(=O)c2O)ccc1O` here?
The IC50 was 22 µM.

Which IC50 [1] does the source give for `COc1c(-c2ccc(O)cc2)oc2ccccc2c1=O` here?
Its IC50 is 91 µM.

Which IC50 [1] does the source give for `COc1ccc(-c2oc3ccccc3c(=O)c2O)cc1O` here?
The IC50 was 32.6 µM.

With `COc1cc([C@@H]2c3cc4c(cc3[C@@H](O[C@@H]3O[C@@H]5CO[C@@H](C)O[C@H]5[C@H](O)[C@H]3O)[C@H]3COC(=O)[C@H]23)OCO4)cc(OC)c1O` [ETOPOSIDE] as the molecule, how does the IC50 [1] read?
Its IC50 is 8 µM.

For `COc1ccc2c(=O)c(O)c(-c3ccccc3O)oc2c1`, which IC50 [1] is on record?
Its IC50 is greater than 100 µM.

For `COc1cc(-c2oc3ccccc3c(=O)c2OC)ccc1O`, which IC50 [1] is on record?
Its IC50 is 79 µM.

Which IC50 [1] does the source give for `O=c1c(O)c(-c2ccccc2O)oc2ccccc12` here?
Its IC50 is greater than 100 µM.

What does the source list for `COc1ccc(-c2oc3ccccc3c(=O)c2OC)cc1O`?
Activity [2]: 24.4%; Activity [3]: Active; Activity [4]: 21.4%; Activity [5]: Active; Activity [6]: 21.9%; Activity [7]: 37.9%; Activity [8]: Active; IC50 [1]: 6.9 µM; Activity [9]: 14.4%; Activity [10]: 30.7%; Activity [11]: 52.2%; Activity [12]: 23.7%; Activity [13]: 26.8%; Activity [14]: Active; inhibition [15]: Dose-dependent effect; Activity [16]: Active; Activity [17]: Active; Activity [18]: Active; Activity [19]: 20.2%; Activity [20]: 9.2%; Activity [21]: 15.9%; Activity [22]: Active; Activity [23]: Active; Activity [24]: Active; Activity [25]: Dose-dependent effect

For `COc1ccc2c(=O)c(OC)c(-c3ccc(O)c(OC)c3)oc2c1`, which IC50 [1] is on record?
Its IC50 is 52 µM.

Which IC50 [1] does the source give for `COc1ccc2c(=O)c(OC)c(-c3ccc(O)cc3)oc2c1` here?
Its IC50 is greater than 100 µM.

For `COc1c(-c2ccccc2O)oc2ccccc2c1=O`, which IC50 [1] is on record?
The IC50 was greater than 100 µM.

With `O=c1c(O)c(-c2ccc(O)cc2)oc2ccccc12` as the molecule, how does the IC50 [1] read?
Its IC50 is greater than 100 µM.

How did the IC50 [1] turn out when `COc1ccc2c(=O)c(OC)c(-c3ccc(OC)c(O)c3)oc2c1` was run?
The IC50 was 26.2 µM.

How did the IC50 [1] turn out when `COc1ccc2c(=O)c(O)c(-c3ccc(OC)c(O)c3)oc2c1` was run?
Its IC50 is 15.5 µM.

How did the IC50 [1] turn out when `COc1ccc2c(=O)c(O)c(-c3ccc(O)c(OC)c3)oc2c1` was run?
The IC50 was 37 µM.

— ChEMBL document CHEMBL4177605, “3'-Hydroxy-3,4'-dimethoxyflavone blocks tubulin polymerization and is a potent apoptotic inducer in human SK-MEL-1 melanoma cells” (Bioorg Med Chem, 2017)
